A short description of series [1]: Cytotoxicity against human MT2 cells by Celltiter-Glo assay. The format is cell-based.
Series [2] is described as follows: Cytotoxicity against African green monkey Vero cells assessed as morphological changes by microscopic method. The format is cell-based. As to conditions: chlorocebus sabaeus.
The next series deals with Chikungunya virus. The series is described as follows: Antiviral activity against Chikungunya virus Indian ocean strain 899 infected in African green monkey Vero cells assessed as reduction in virus-induced cytopathic effect by MTS assay. The format is functional, organism-based. As to conditions: Indian ocean 899, Vero. (Damage to the host cells serves as the signal in cytopathic effect assays.)

Series [3] can be described thus: Selectivity index, ratio of CC50 for human MT2 cells to EC50 for HIV NL4.3 harboring renilla luciferase infected in human MT2 cells. The format is toxicity, cell-based. As to conditions: read-out: Ratio CC50/EC50. Put shortly: (§1)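 Selectivity index is CC50 divided by EC50: Vero CC50 over CHIKV EC50, or MT-2 CC50 over NL4.3-Ren EC50 (HIV). Inputs are in μM unless stated otherwise.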

The test system of series [4] is Human immunodeficiency virus. The series is described as follows: Antiviral activity against HIV NL4.3 harboring renilla luciferase infected in human MT2 cells pretreated for 2 hrs followed by viral infection measured after 48 to 96 hrs post infection by luciferase reporter gene assay. The format is functional, organism-based. As to conditions: Human immunodeficiency virus 1, NL4.3, MT2. An outline of the steps:
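Recombinant NL4.3-Ren virus assay in MT-2 cells. EC50 is given in μM unless stated otherwise.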

The nature of series [5]: Selectivity index, ratio of CC50 for African green monkey Vero cells to EC50 for Chikungunya virus Indian ocean strain 899 infected in African green monkey Vero cells. As to conditions: read-out: Ratio CC50/EC50. The format is toxicity. An outline of the steps:
as §1

Drawing on ChEMBL document CHEMBL4130446, “Environmentally Friendly Procedure Based on Supercritical Fluid Chromatography and Tandem Mass Spectrometry Molecular Networking for the Discovery of Potent Antiviral Compounds from Euphorbia semiperfoliata” (J Nat Prod, 2017), this text covers CC50, EC50 and selectivity ratio for 8 molecules.

By CC50 is commonly meant the concentration at which the toxic effect on the cells reaches its halfway point. As a reminder, the EC50 is the concentration needed to bring the measured effect to its halfway point.

As for `C/C=C(\C)C(=O)O[C@@H]1[C@@H](C)[C@]2(O)[C@@H]3C=C(C)C(=O)[C@@H]3CC(CO)=C[C@H]2[C@@H]2C(C)(C)[C@]12OC(=O)C(C)C`, the CC50 in series [1] is more than 50 µM; in series [2], 116 µM. The EC50 with Chikungunya virus was found to be 17 µM; in series [4], 4.19 µM. The selectivity ratio in series [3] is more than 12; in series [5], 7.

With `C/C=C(\C)C(=O)O[C@@H]1[C@@H](C)[C@]2(O)[C@@H]3C=C(C)C(=O)[C@H]3CC(CO)=C[C@H]2[C@@H]2C(C)(C)[C@]12OC(=O)C(C)C`, the CC50 was more than 50 µM in series [1] and 20 µM in series [2]. Also, the EC50 in the series on Chikungunya virus worked out at 1 µM; in series [4], 0.013 µM. In addition, the selectivity ratio in series [3] was more than 3920; in series [5], 25.

For the molecule `C/C=C(\C)C(=O)O[C@@H]1[C@@H](C)[C@]2(O)[C@@H]3C=C(C)C(=O)[C@H]3CC(C)=C[C@H]2[C@@H]2C(C)(C)[C@]12OC(=O)C(C)C`, the CC50 in series [1] is more than 50 µM; in series [2] it was 154 µM.

As for `C=C1[C@H](OC(C)=O)[C@@H](OC(C)=O)[C@@H](OC(C)=O)C(C)(C)/C=C/[C@@H](C)C(=O)[C@@]2(OC(C)=O)C[C@@](C)(OC(C)=O)[C@H](OC(C)=O)[C@@H]2[C@H]1OC(C)=O`, in series [2], the CC50 is more than 144 µM. For the same molecule, the EC50 in the series with Chikungunya virus was 13.8 µM. Also, the selectivity ratio in series [5] is more than 10.

`CC(=O)O[C@@H]1[C@@H](C)[C@]2(O)[C@@H]3C=C(C)C(=O)[C@H]3CC(CO)=C[C@H]2[C@@H]2C(C)(C)[C@]12OC(=O)C(C)C`: the CC50 in series [1] was more than 50 µM; in series [2], 172 µM. In addition, the EC50 came to 0.44 µM in the series on Chikungunya virus and 0.054 µM in series [4]. In addition, the selectivity ratio is more than 919 in series [3] and 390 in series [5].

`C=C1[C@H](OC(C)=O)[C@@H](O)[C@@H](OC(C)=O)C(C)(C)/C=C/[C@@H](C)C(=O)[C@@]2(OC(C)=O)C[C@@](C)(OC(C)=O)[C@H](OC(C)=O)[C@@H]2[C@H]1OC(C)=O`: the EC50 in the series on Chikungunya virus was more than 153 µM.

With `CCCCCCCCCCCCCC(=O)O[C@@H]1[C@@H](C)[C@@]2(O)[C@@H](C=C(CO)C[C@]3(O)C(=O)C(C)=C[C@@H]23)[C@@H]2C(C)(C)[C@]12OC(C)=O` [PHORBOL MYRISTATE ACETATE], the selectivity ratio in series [5] was 1960.

In series [1], `CC(=O)O[C@@]12C[C@@H](C)[C@@]3(O)[C@@H](C=C(CO)C[C@]4(O)C(=O)C(C)=C[C@@H]34)[C@@H]1C2(C)C` [PROSTRATIN] gave a CC50 of more than 50 µM. In addition, the selectivity ratio in series [3] was more than 22; in series [5], 30. Besides, the concentration giving a half-maximal response (EC50) in series [4] is 0.226 µM.
